Cneo AK release: Cryptococcus neoformans cell lysis inducers, primary screen, AK release luminescence, single concentration | AID 651654, 2012 | C. neoformans lysis, adenylate kinase release luminescence, 4 h; normalised: neutral wells 0, clomiphene wells 100 | 360,000 compounds, 0.2% hits | lysis activity, % at 15 µM;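 active = mean lysis activity across replicates of at least 80%, whatever share of replicates individually reach that level; inactive = mean lysis activity below 80%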
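Test system: log-phase Cryptococcus neoformans yeast cells. Input: 5 × 10^6 yeast cells/mL. Medium: fresh YPD growth medium. Doses: single dose. Incubation: static 4 h at 37 °C with compound, 1 h detection. Measured by: luminescent adenylate kinase detection reagent. Read-out: signal increase indicating cell lysis. Benchmarks: Clomiphene.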
C2C12 statin: suppressors of statin myotoxicity in C2C12 myotubes, primary screen, cell-based, single point, plate reader | C2C12 myotubes + simvastatin, ATP luminescence, 48 h; scaled: DMSO 0, geranylgeraniol control 100 | rescue of ATP level, % at 7.49 µM | 330,000 compounds, 0.78% hits;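 active = mean ATP rescue above about 67%, or every replicate alone reaching that limit, limit read from the data, passing the limit was not always enough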;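 note: myotubes were challenged with 10 µM simvastatin during compound exposure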
SUMO Mot1 rescue: yeast Mot1-301 growth rescue at high temperature, primary screen, SUMOylation pathway inhibitor project, S. cerevisiae, ATP luminescence, 38.5C; S. cerevisiae Mot1-301 growth rescue; percent above DMSO median, 100 means doubled; growth rescue, % at 18.8 µM; 320,000 compounds, 1% hits;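 active = every valid replicate shows activation above 250% relative to neutral control wells; inactive = the rest, any valid replicate at or below 250%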;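 note: OY570 slx delta 5 strain wells were the positive control but not used for scaling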
Yeast Mot1 SUMO: growth restoration of Mot1-301 yeast on galactose, dose response, SUMO pathway inhibitor project, whole organism, S. cerevisiae, ATP luminescence, cherry-picked samples; shares compounds with SUMO Mot1 rescue; S. cerevisiae Mot1-301 galactose growth, 24 h; -100 = growth of slx-deleted rescue strain; growth activity, percent, % at 42 µM; 2,300 tested, under 10 active; AID 493004, 2010;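 active = Signal drops as the depositor expects, and the fitted half-maximal dose is no more than ten times the top valid tested dose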;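 note: more negative values mean stronger growth rescue toward the control strain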
* = called active by the depositor; nt = no result shown; + = active, no number. Rows were chosen to be rich in hits. Some 1.5% of all compounds tested hit in one or more screens of this group.

SMILES	Cneo AK release	C2C12 statin	SUMO Mot1 rescue	Yeast Mot1 SUMO
O=C(Nc1ccccc1)OCCN1CCN(Cc2ccccc2)CCC1=O	1	-11	2	nt
O=C(CCl)NC1CCCc2ccccc21 (configuration not stated)	nt	nt	-10	nt
Cc1nc2ccc(S(=O)(=O)NC(CC(C)C)C(=O)O)cc2s1 (configuration not stated)	2	-7	+	0
COc1ccc(N2C(=O)c3ccc(NC(C)=O)cc3C2=O)cc1	-2	-17	-16	nt
C/C=C/c1ccc2c(c1)O[C@H](CN(C)C(=O)c1cccc(F)c1)[C@@H](C)CN([C@H](C)CO)S2(=O)=O	-21	-20	nt	nt
Cc1ccc(C(C(=O)NC2CCCCC2)N(CC2CCCO2)C(=O)CNC(=O)c2cccs2)cc1 (configuration not stated)	1	2	-14	nt
O=C(CSc1nnc2ccccn12)NNC(=O)c1ccc(F)cc1	nt	0	-25	nt
CC(=O)C(C(c1ccccc1)N1CCOCC1)N1CCOCC1 (configuration not stated)	0	-2	nt	nt
COc1ccc(S(=O)(=O)Nc2cccc3c2O[C@H](CN(C)S(C)(=O)=O)[C@H](C)CN([C@@H](C)CO)C3=O)cc1	-2	nt	nt	nt
Cc1noc(C)c1NC(=O)N(C)C[C@@H]1OCCCC[C@@H](C)Oc2ccc(NS(=O)(=O)c3ccc(F)cc3)cc2C(=O)N([C@H](C)CO)C[C@@H]1C	-2	19	nt	nt
CCc1nc2ccc(C(=O)N3CCN(CC)CC3)cc2nc1CC	1	7	967*	1
C[C@@H]1CCCCO[C@H](CN(C)Cc2ccc(C(=O)O)cc2)[C@H](C)CN([C@H](C)CO)C(=O)c2cc(NC(=O)CCC(F)(F)F)ccc2O1	-3	nt	nt	nt
COc1ccc(S(=O)(=O)N2CCCOC2CNC(=O)C(=O)NCCCN2CCOCC2)cc1C (configuration not stated)	1	-21	415*	-1
COc1ccc(NC(=O)CCSc2nnnn2C)cc1	2	6	-7	nt
CC(NC(=O)c1cnc2n(c1=O)CCS2)c1ccccc1 (configuration not stated)	2	nt	994*	0
CC(=O)NNC(=O)c1sc(=S)n2c1[nH]c(=O)c1sccc12	nt	nt	1	nt
Cc1ccc(C(=O)Nc2ccc3c(c2)OCCO3)c(Cl)c1	-6	-3	408*	-1
COc1ccc(S(=O)(=O)N2CCN(C(=O)COc3ccc4c(C)cc(=O)oc4c3)CC2)cc1	2	nt	-10	nt
CCC(C)(C)n1nnnc1C(c1ccc(OC)c(OC)c1)N1CCN(c2cccc(OC)c2)CC1 (configuration not stated)	-3	-28	+	0
COc1ccc(CN(CC(=O)NCc2ccco2)C(=O)CCC(=O)Nc2nccs2)cc1	-4	5	868*	0
Cc1ccc(NC(=O)c2sc3nc(C)nc(N4CCN(c5ccccn5)CC4)c3c2C)c(C)c1	1	7	15	nt
COc1ccc(-n2nc3cc(N)c(Br)cc3n2)cc1	-12	12	-7	nt
c1ccc2c(c1)OCCOCCOc1ccccc1OCCOCCO2	nt	nt	735*	1
CN(C)S(=O)(=O)c1cccc(NC(=O)COc2nc3ccccc3nc2N2CCOCC2)c1	-1	nt	524*	0
COc1cccc(-c2nn(-c3ccccc3)cc2/C=C(/NC(=O)c2ccccc2)C(=O)O)c1	-4	4	915*	0
SMILES	Cneo AK release	C2C12 statin	SUMO Mot1 rescue	Yeast Mot1 SUMO
C[C@H](CO)N1C[C@H](C)[C@@H](CN(C)Cc2ccc(F)cc2)Oc2ncc(C3=CCCC3)cc2C1=O	6	5	nt	nt
O=C(COc1ccc2c3c(c(=O)oc2c1)CCC3)NCC1CCC(C(=O)O)CC1 (configuration not stated)	0	-2	9	nt
O=C(CSc1cccc2cccnc12)Nc1cc(C(=O)O)cc(C(=O)O)c1	-2	7	577*	1
CC1(C)CC(=O)C(C(=O)c2ccccc2)C(=O)C1Cl (configuration not stated)	9	7	536*	-1
COc1ccc(CN(C)C[C@H]2OCCCC[C@@H](C)Oc3ccc(NC(=O)CCC(F)(F)F)cc3C(=O)N([C@@H](C)CO)C[C@@H]2C)cc1	0	nt	nt	nt
CCOc1ccc(NC(=O)CSc2nnc(Cc3csc(C)n3)o2)cc1	3	6	777*	0
COc1ccc(NC(=O)Nc2ccc3c(c2)C(=O)N([C@@H](C)CO)C[C@H](C)[C@@H](CN(C)C(=O)CCC(F)(F)F)OCCCC[C@H](C)O3)cc1	-1	nt	nt	nt
NC(=Nc1ccccc1)Nc1ccccc1	0	9	-28	nt
COc1ncccc1C(=O)NC1CCCc2c1cnn2-c1ccc(C)c(C)c1 (configuration not stated)	2	8	-20	nt
COc1ccc(-c2sc3ccccc3c2-c2ccc(OCCN3CCCCC3)cc2)cc1	1	-19	-21	nt
Cc1cc2c(C)ccc(C)c2nc1SCC(=O)c1cccs1	3	nt	591*	-1
C[C@H]1CN([C@@H](C)CO)C(=O)c2cccc(NS(=O)(=O)c3ccccc3)c2O[C@H]1CN(C)C(=O)Nc1ccc2c(c1)OCO2	0	-13	nt	nt
Cc1ccc(S(=O)(=O)NN2C(=O)/C(=C\c3ccc(Cl)cc3)SC2=S)cc1	-2	2	-9	nt
C[C@H]1CN([C@@H](C)CO)C(=O)c2cc(-c3cccc(F)c3)cnc2O[C@H]1CN(C)Cc1cccnc1	-7	-1	nt	nt
COc1ccc(CNC(=O)C[C@H]2C[C@@H]3c4cc(NS(=O)(=O)c5ccc(F)cc5)ccc4O[C@@H]3[C@H](CO)O2)cc1	-3	15	nt	nt
CC(=O)Nc1ccc(S(=O)(=O)Nc2cccc(-c3ccc4nncn4n3)c2)cc1	nt	nt	528*	0
CC(=O)N1CCN(c2ccc(NC(=O)c3ccc(Br)o3)cc2Cl)CC1	2	-15	2	nt
O=C(CCN1CCc2ccccc2C1)Nc1ccc2c(c1)OCO2	0	-1	836*	0
Cc1ccc(S(=O)(=O)N(C)C[C@@H]2OCCCC[C@H](C)Oc3ccc(NC(=O)Nc4cccc5ccccc45)cc3C(=O)N([C@@H](C)CO)C[C@H]2C)cc1	1	nt	nt	nt
CCOC(=O)c1nc(Nc2ccccc2C)c2ccccc2n1	nt	nt	2	nt
CO[C@H]1CN(C)C(=O)c2ccc(NC(C)=O)cc2OC[C@@H](C)N(Cc2cccc(F)c2)C[C@@H]1C	nt	1	nt	nt
CCOC(=O)c1c(C)sc2c1N(C(=O)CN(CC)CC)c1ccccc1S2	2	nt	-16	nt
O=C(C[C@H]1CC[C@H](NC(=O)Cc2ccccn2)[C@H](CO)O1)NCCc1ccccc1	4	3	nt	nt
CC(C)C#Cc1ccc2c(c1)O[C@H](CN(C)S(=O)(=O)c1cn(C)cn1)[C@@H](C)CN([C@@H](C)CO)S2(=O)=O	-1	7	nt	nt
COc1ccc(-c2cc(=O)[nH]c3ccccc23)cc1	1	-8	2	nt
COc1ccccc1CNc1ncnc2c1nnn2Cc1ccccc1	2	126*	514*	0
O=C(CSc1nnc2ccccn12)NNC(=O)c1ccc(Cl)cc1	-1	25	599*	0
